RBBP9 inhibitor: human RBBP9 inhibitors, primary screen, biochemical, fluorescence polarization, FP-Rh probe, HTS. 220,000 tested, 0.2% active. Serine hydrolase RBBP9 (Homo sapiens), O75884. inhibition, % at 7.94 µM. recombinant RBBP9;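 active = inhibition above the campaign mean of all tested compounds plus 3 SD, cut at about 14% in these data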;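 also: plate controls were DMSO wells with RBBP9 for no effect and wells lacking RBBP9 protein for full effect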
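Measured by: FP readout at 525/598 nm; material: recombinant human RBBP9; also added: Serine-hydrolase probe FP-Rh, 375 nM pre-mixing; medium: Tris buffer pH 8.0, NaCl, Pluronic; replication: one well per compound; doses: one concentration, 7.94 µM nominal, 0.794% DMSO; timing: preincubation 30 min plus labeling 45 min at 25 °C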
LEDGF integ inh: blockers of LEDGF/p75-dependent integrase strand transfer – biochemical, TR-FRET, high throughput, primary screen. TR-FRET IN-LEDGF/p75 DNA integration, Eu/Cy5. inhibition, % at 3.7 µM. 370,000 tested, 0.64% active. HIV-1 integrase (with human LEDGF/p75). AID 743269, 2014;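 active = inhibition above the screen-wide mean plus 3 SD, cut at about 13% in these data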;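 also: signal is the Cy5 over europium emission ratio at 671 and 618 nm; 0% = plate median of compound wells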
PRMT1 inh: PRMT1 methyltransferase inhibitors, primary screen, biochemical, fluorescence polarization. recombinant PRMT1, activity-based probe fluorescence polarization. inhibition, % at 2.79 µM. 370,000 tested, 1.3% active. AID 652257, 2013;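 active = inhibition above about 21% made by adding two undisclosed values, limit read from the data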
MBD2 DNA inh: inhibitors of MBD2 binding to methylated DNA, primary screen, biochemical, TR-FRET, DNA-binding domain, human; Methyl-CpG-binding domain protein 2 (Homo sapiens), Q9UBB5; MBD2 binding to methylated oligonucleotide; inhibition, % at 4.4 µM; 370,000 tested, 0.31% active; AID 686964, 2013; in the data active = inhibition above about 13%
Target sequence (Q9UBB5 whole entry, looked up, the tested form may be a part): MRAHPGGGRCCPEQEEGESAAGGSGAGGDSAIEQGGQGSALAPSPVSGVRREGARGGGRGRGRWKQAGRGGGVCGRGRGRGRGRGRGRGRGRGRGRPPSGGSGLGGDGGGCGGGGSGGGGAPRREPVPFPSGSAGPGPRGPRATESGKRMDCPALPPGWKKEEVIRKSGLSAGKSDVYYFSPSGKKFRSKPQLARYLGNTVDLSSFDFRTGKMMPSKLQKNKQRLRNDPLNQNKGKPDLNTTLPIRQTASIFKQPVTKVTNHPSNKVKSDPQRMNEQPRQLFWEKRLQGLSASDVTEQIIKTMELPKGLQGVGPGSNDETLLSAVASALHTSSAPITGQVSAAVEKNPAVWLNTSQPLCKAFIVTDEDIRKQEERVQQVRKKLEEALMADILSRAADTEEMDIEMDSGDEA
ABHD5 PLIN5 PPI: ABHD5-PLIN5 interaction inhibitors, primary screen, cell lysate, split luciferase complementation, luminescence | Split G. princeps luciferase complementation, 4 h | inhibition, % at 4 µM | 360,000 tested, 0.78% active;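 active = inhibition above the mean inhibition across every tested compound plus 3 SD, cut at about 22% in these data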;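 also: 0% = DMSO only wells and the 100% control is not disclosed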
UHRF1 binding: UHRF1 methylated DNA binding inhibitors, primary screen, counter-screen for MBD2 inhibitor project, biochemical, TR-FRET, human UHRF1, single concentration; UHRF1 binding to methylated oligo; inhibition, % at 4.4 µM; 370,000 tested, 0.75% active; AID 687016, 2013; in the data active = inhibition above about 21%;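 also: UHRF1 SRA domain binding a hemimethylated CpG hairpin DNA probe; 0% = median of test compound wells and 100% = reference inhibitor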
PRMT1 confirm: PRMT1 methyltransferase inhibitors, confirmation, biochemical, fluorescence polarization, triplicate; AID 687036, 2013; inhibition, % at 2.79 µM; recombinant His-PRMT1, activity-based probe fluorescence polarization; shares compounds with PRMT1 inh; 3,300 tested, 42% active;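 active = mean inhibition across replicates above the hit cutoff derived for the earlier primary screen, cut at about 22% in these data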
An asterisk follows results filed as active; / = no result given. Shown are actives, neighbours in structure and some others; about 3.1% of the full set was active somewhere.

SMILES | RBBP9 inhibitor | LEDGF integ inh | PRMT1 inh | MBD2 DNA inh | ABHD5 PLIN5 PPI | UHRF1 binding | PRMT1 confirm
Cc1cccc(C2NC(=O)c3c(sc(C)c3C)N2)c1O (stereo not drawn) | 5.6 | -0.3 | 52.6* | -3.6 | -39.3 | -3.4 | 2.3
Cc1nnc(SCC2=C(C(=O)O)N3C(=O)C(NC(=O)C(C)n4nc(C(F)(F)F)cc4C)C3SC2)s1 (stereo not drawn) | -0.3 | 8.5 | 28.5* | 1.4 | 16.1 | 0.8 | 10.2
Cc1cc2nc3c(=O)[nH]c(=O)[nH]c3nc2c([N+](=O)[O-])c1N | 0.8 | 5.8 | 79.0* | 2.6 | -8.5 | 10.6 | 111.6*
Cc1ccc(C2=N/C(=C\c3coc4ccccc4c3=O)C(=O)O2)cc1 | / | 40.0* | 37.5* | -2.2 | / | 3.6 | 1.1
CCOC(=O)C1=C(C)Nc2ccc(C)cc2S1 | 6.9 | 0.6 | 41.7* | -2.4 | -10.4 | -1.5 | 14.1
O=C(O)c1ccc(-n2c(O)c(C=C3N=c4ccccc4=N3)sc2=S)cc1 | -2.3 | -5.9 | 29.5* | 2.6 | 1.1 | -7.8 | 21.0
CC1(C)C=Cc2ccc(O)c(C(=O)/C=C/c3ccccc3)c2O1 | / | 7.4 | -1.2 | -6.0 | / | -0.1 | /
C=CCOC(=O)c1[nH]c2c(c1C)C(=O)CC(c1ccco1)C2 (stereo not drawn) | -5.3 | / | / | / | / | / | /
COC(=O)c1nn2c(C(F)(F)F)cc(-c3ccc(Br)o3)nc2c1Br | -9.2 | 3.4 | 29.8* | -5.5 | 12.6 | -2.8 | 2.5
COc1cc2ccccc2cc1C(=O)NNC(=O)c1ccccc1O | / | -10.1 | 39.5* | 0.7 | -3.5 | -2.7 | -3.5
Cc1ccc(S(=O)(=O)N2CCSC2c2ccco2)cc1 (stereo not drawn) | -4.0 | 4.1 | 31.0* | 4.9 | -8.2 | 4.7 | 7.6
COC(=O)c1ccc2c(C(C)c3ccccc3O)c[nH]c2c1 (stereo not drawn) | / | 0.3 | 0.0 | 3.1 | / | -2.2 | /
CCCC(C)c1nnc(NC(=O)c2cc(C(=O)OC)cc([N+](=O)[O-])c2)s1 (stereo not drawn) | -7.5 | 2.8 | 28.6* | 1.1 | -7.4 | -0.9 | 54.3*
COC(=O)[C@]12C[C@H](CC(=O)N3CCOCC3)C(=O)N(Cc3ccco3)C1=C[C@H](C(C)(C)C)O[C@@H]2C | / | 2.0 | -3.5 | 1.4 | / | 5.1 | /
O=C(Nc1ccc(Br)cc1)OCCN1CCCC12CCC(c1ccccc1)CC2 (stereo not drawn) | / | -4.8 | -2.9 | -0.4 | / | -1.1 | /
Cc1ccc(S(=O)(=O)N2CCSC2C(=O)O)cc1 (stereo not drawn) | -0.2 | 0.6 | -0.1 | -0.7 | 0.8 | 5.2 | /
CCCCN=Cc1c(C)[nH]n(-c2ccccc2)c1=S | -8.4 | -4.7 | 26.1* | 0.6 | -13.9 | -3.4 | 2.6
COc1ccc(N2CCN(C(=O)c3cc(N4C(=O)C5C6CCC(C6)C5C4=O)ccc3Cl)CC2)cc1 (stereo not drawn) | -1.4 | 4.0 | 36.2* | 4.9 | -0.9 | -2.0 | -1.5
C#CCOCCOCCOCCNc1nc(N2CCN(C(=O)CCCCCCCCCCNC(=O)[C@@H](CCC(=O)O)n3cc(CCCCCN)nn3)CC2)nc(N2CCN(C(=O)CCCCCCCCCCNC(=O)[C@@H](CCC(=O)O)n3cc(CCCCCN)nn3)CC2)n1 | / | 2.1 | 1.9 | 1.4 | 13.6 | 0.9 | /
CCCCCCn1c(=O)[nH]c2nc3cc(N)c(C)cc3nc2c1=O | -0.2 | -0.4 | 132.3* | -13.4 | -20.7 | -50.8 | 123.0*
O=C(CSc1nncn1-c1ccccn1)Nc1cccc(Cl)c1 | 3.9 | -4.2 | 5.3 | 6.1 | 3.1 | 5.1 | /
CC1(C(=O)NCc2cccc3ccccc23)CCN1Cc1ccc2ccccc2c1 (stereo not drawn) | / | -2.6 | -1.0 | -4.0 | 7.9 | 2.1 | /
O=C(N=C1N(Cc2ccccc2)C[C@]2(C=C3CCCCC3n3c(=O)n(-c4ccccc4)c(=O)n32)N1C(=O)OCc1ccccc1)c1ccccc1 (stereo partly drawn) | / | -0.7 | -0.8 | 3.3 | / | -0.9 | /

Bioassay records (PubChem)
